Measured values as given in PMC3401475 (Nucleic Acids Research, 2012).
Blank lines part the entries; values can stand above or below the compound they belong to.

What was measured:
[1] = Relative fluorescence quantum yield; format: physicochemical; conditions: in methanol, excitation 362 nm
human fibroblast cells = experiment: MTT cell viability, human fibroblasts; format: cell-based; conditions: at concentrations up to 500 µM
(CUG)10 RNA = experiment: SPR binding to
In short: (§1)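 Streptavidin coupled to both flow cells of a CM5 dextran chip after EDC/NHS activation. 5'-Biotin RNA captured at 200–1000 RU; reference cell biotin-blocked. Compound concentrations flowed in HBS-N (0.01 M HEPES, 0.15 M NaCl, pH 7.4) […]. Dissociation ≥200 s, then 0.5 or 1 M NaCl regeneration. Duplicate injections, buffer-blank subtracted. Global 1:1 Langmuir fit. KD averaged over two chips with different RNA densities. t1/2 = ln2/koff.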

C2C12 mouse myoblasts = experiment: MTT cell toxicity, mouse myoblasts; format: cell-based; conditions: 48 h, all concentrations tested
In short: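 C2C12 myoblasts in DMEM (10% FBS, 1% penicillin–streptomycin) grown to ~80% confluence at 37°C under CO2. Compound at varying concentrations (up to 1 mM), 48 h, 37°C. MTT in medium added for 4 h at 37°C, then isopropanol solubilisation; absorbance read at 600 nm.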

(CCUG)10 RNA = experiment: SPR binding to
In short: as §1

fluorescence quantum yield relative to quinine sulfate [1]: 0.64 | Apparent KD ((CUG)10 RNA; (CUG)10, HBS-N pH 7.4, average of two titrations): complete lack of binding
Compound: CCc1nc2cc3ccccc3cc2cc1C(=O)O [Compound 2, ethylbenzo[g]quinoline carboxylic acid]
toxicity by MTT assay (human fibroblast cells): no toxicity

Compound: CO[C@@]12[C@H](COC(N)=O)C3=C(C(=O)C(C)=C(N)C3=O)N1C[C@@H]1N[C@@H]12 [mitomycin C]
toxicity by MTT assay (C2C12 mouse myoblasts): significant toxicity

Residence time t1/2 ((CCUG)10 RNA; (CCUG)10, t1/2 = ln2/kd): 4 s | Kd ((CCUG)10 RNA; read-out: Apparent KD, (CCUG)10, HBS-N pH 7.4, average of two titrations): 1960 nM | Residence time t1/2 ((CUG)10 RNA; (CUG)10, t1/2 = ln2/kd): 14 s | Kd ((CUG)10 RNA; read-out: Apparent KD, (CUG)10, HBS-N pH 7.4, average of two titrations): 409 nM
Compound: NC[C@@H]1O[C@H](O[C@H]2[C@@H](O)[C@H](O[C@@H]3[C@@H](O)[C@H](N)C[C@H](N)[C@H]3O[C@H]3O[C@H](CN)[C@@H](O)[C@H](O)[C@H]3N)O[C@@H]2CO)[C@H](N)[C@@H](O)[C@@H]1O [Neomycin, Neomycin B]
